Source: ChEMBL document CHEMBL4316609, “Chemical synthesis and functional characterization of a new class of ceramide analogues as anti-cancer agents” (Bioorg Med Chem, 2019)

Experiments:
Assay type in all cases: functional, cell-based
[1] = Cytotoxicity against human SA cells measured after 48 hrs by MTT assay; conditions: +SA cell
Summary of the method: (§1)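 Seeded at 7x10^3 cells/well and allowed 24 h to attach. Compounds added at final 0 to 200 μM and incubated 48 h. Viability read by MTT. IC50 taken as the concentration giving 50% growth inhibition; mean ± SD, N = 4.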

SW-620 = test: Cytotoxicity against human SW620 cells measured after 48 hrs by MTT assay; conditions: SW-620, 48 h; summary of the method: as §1
A-431 = test: Cytotoxicity against human A431 cells measured after 48 hrs by MTT assay; conditions: A-431, 48 h; summary of the method: as §1
MCF7 = test: Cytotoxicity against human MCF7 cells measured after 48 hrs by MTT assay; conditions: MCF7, 48 h; summary of the method: as §1
SiHa = test: Cytotoxicity against human SiHa cells measured after 48 hrs by MTT assay; summary of the method: as §1
HepG2 = test: Cytotoxicity against human HepG2 cells measured after 48 hrs by MTT assay; conditions: HepG2, 48 h; summary of the method: as §1

For `CCCCCCCCCCCCCCCCCCNC(=O)[C@@H](NC(=O)c1cc2ccccc2n1C)[C@@H](C)O`, the IC50 [1] was 36.4 µM, the IC50 (SW-620) was 124 µM and the IC50 (A-431) was 61 µM. The IC50 (MCF7) was 36.4 µM.
For `CCCCCCCCCCCCCCCCCCNC(=O)[C@@H](NS(=O)(=O)c1cccs1)[C@@H](C)O`, the IC50 [1] was > 200 µM, the IC50 (SW-620) was > 200 µM and the IC50 (MCF7) was > 200 µM.
Work on `CCCCCCCCNC(=O)[C@@H](NC(=O)c1ccco1)[C@@H](C)O` yielded an IC50 [1] of 64.7 µM, an IC50 (SW-620) of 200 µM and an IC50 (A-431) of 64.5 µM. It also gave an IC50 (MCF7) of 91.8 µM.
`CCCCCCCCCCCCCCCCCCNC(=O)[C@@H](NC(=O)/C=C/c1ccccc1)[C@@H](C)O` gave an IC50 [1] of 47.1 µM, an IC50 (SiHa) of 35.9 µM and an IC50 (SW-620) of 200 µM. The IC50 (MCF7) was 39.2 µM.
For `CCCCCCCCCCCCCCNC(=O)[C@@H](NC(=O)c1cc2ccccc2o1)[C@@H](C)O`, the IC50 [1] was 9.61 µM, the IC50 (SiHa) was 14.2 µM and the IC50 (HepG2) was 23.4 µM. For the same molecule, the IC50 (SW-620) was 26.7 µM, the IC50 (A-431) was 20.1 µM and the IC50 (MCF7) was 23.4 µM.
In the case of `CCCCCCCCCCCCCCCCCCNC(=O)[C@@H](NC(=O)c1ccccc1)[C@@H](C)O`, the IC50 [1] is reported as > 400 µM, the IC50 (SiHa) is reported as 38.2 µM and the IC50 (SW-620) is reported as 200 µM. It also gave an IC50 (MCF7) of 31.8 µM.
`CCCCCCCCCCCCCCCCCCNC(=O)[C@@H](NC(=O)c1cccs1)[C@@H](C)O` gave an IC50 [1] of 53.5 µM, an IC50 (HepG2) of 92 µM and an IC50 (SW-620) of 200 µM. For the same molecule, the IC50 (A-431) was 33.3 µM and the IC50 (MCF7) was 25.7 µM.
Work on `CCCCCCCCCCCCCCNC(=O)[C@@H](NS(=O)(=O)c1cccs1)[C@@H](C)O` yielded an IC50 [1] of 11.6 µM, an IC50 (SiHa) of 20.4 µM and an IC50 (HepG2) of 21.6 µM. It also gave an IC50 (SW-620) of 18.4 µM, an IC50 (A-431) of 22 µM and an IC50 (MCF7) of 18.7 µM.
For `C/C=C/C=C/C(=O)N[C@H](C(=O)NCCCCCCCCCCCCCC)[C@@H](C)O`, the IC50 (SW-620) was 200 µM and the IC50 (MCF7) was 27.8 µM.
Molecule `CCCCCCCCNC(=O)[C@@H](NC(=O)/C=C/c1ccccc1)[C@@H](C)O` has an IC50 [1] of 25.6 µM, an IC50 (SiHa) of 41.4 µM and an IC50 (HepG2) of 55.6 µM. The IC50 (SW-620) was 61.4 µM, the IC50 (A-431) was 36 µM and the IC50 (MCF7) was 35.1 µM.
With `CCCCCCCCCCCCNC(=O)[C@@H](NC(=O)c1cccs1)[C@@H](C)O` the IC50 [1] was 23.3 µM, the IC50 (SiHa) was 23.9 µM and the IC50 (HepG2) was 30.1 µM. The IC50 (SW-620) was 29.2 µM, the IC50 (A-431) was 16.6 µM and the IC50 (MCF7) was 30.4 µM.
With `CCCCCCCCNC(=O)[C@@H](NC(=O)c1nccc2ccccc12)[C@@H](C)O` the IC50 [1] was 22.9 µM, the IC50 (SiHa) was 66 µM and the IC50 (HepG2) was 88.2 µM. It also gave an IC50 (SW-620) of 67.8 µM, an IC50 (A-431) of 26.9 µM and an IC50 (MCF7) of 63.2 µM.
With `CCCCCCCCCCCCCCCCCCNC(=O)[C@@H](NC(=O)c1cc2ccccc2o1)[C@@H](C)O` the IC50 (SW-620) was > 200 µM and the IC50 (A-431) was 78.8 µM.
With `CCCCCCCCCCCCCCNC(=O)[C@@H](NC(=O)/C=C/c1ccccc1)[C@@H](C)O` the IC50 [1] was 80.9 µM, the IC50 (SiHa) was 35.8 µM and the IC50 (SW-620) was 200 µM. It also gave an IC50 (A-431) of 64.9 µM and an IC50 (MCF7) of 64.6 µM.
Work on `CCCCCCCCCCCCNC(=O)[C@@H](NS(=O)(=O)c1cccs1)[C@@H](C)O` yielded an IC50 [1] of 20.1 µM, an IC50 (SiHa) of 30.9 µM and an IC50 (HepG2) of 25.9 µM. It also gave an IC50 (SW-620) of 27.9 µM, an IC50 (A-431) of 22 µM and an IC50 (MCF7) of 19.1 µM.
`CCCCCCCCCCCCCCNC(=O)[C@@H](NC(=O)c1cc2ccccc2[nH]1)[C@@H](C)O` showed an IC50 [1] of 12.1 µM, an IC50 (SiHa) of 14.2 µM and an IC50 (HepG2) of 10.5 µM. It also gave an IC50 (SW-620) of 15.2 µM, an IC50 (A-431) of 12.2 µM and an IC50 (MCF7) of 15.1 µM.
For `CCCCCCCCCCCCNC(=O)[C@@H](NC(=O)c1cc2ccccc2n1C)[C@@H](C)O`, the IC50 [1] was 31.3 µM, the IC50 (SW-620) was > 200 µM and the IC50 (MCF7) was 31.3 µM.
Molecule `CCCCCCCCNC(=O)[C@@H](NC(=O)c1ccccc1)[C@@H](C)O` has an IC50 [1] of 34.6 µM, an IC50 (SW-620) of 200 µM and an IC50 (A-431) of 61.3 µM.
`CCCCCCCCCCCCNC(=O)[C@@H](NC(=O)c1cc2ccccc2o1)[C@@H](C)O` gave an IC50 [1] of 10.5 µM, an IC50 (SiHa) of 12.8 µM and an IC50 (HepG2) of 22.9 µM. The IC50 (SW-620) was 21.3 µM, the IC50 (A-431) was 20 µM and the IC50 (MCF7) was 20.9 µM.
Molecule `CCCCCCCCCCCCCCCCCCNC(=O)[C@@H](NC(=O)c1cc2ccccc2[nH]1)[C@@H](C)O` has an IC50 [1] of 35.6 µM, an IC50 (SiHa) of 29.6 µM and an IC50 (HepG2) of 89.4 µM. The IC50 (SW-620) was 23.6 µM, the IC50 (A-431) was 81 µM and the IC50 (MCF7) was 35.6 µM.
In the case of `C/C=C/C=C/C(=O)N[C@H](C(=O)NCCCCCCCCCCCCCCCCCC)[C@@H](C)O`, the IC50 [1] is reported as > 200 µM, the IC50 (SiHa) is reported as > 200 µM and the IC50 (HepG2) is reported as 284 µM. It also gave an IC50 (SW-620) of 200 µM, an IC50 (A-431) of 187 µM and an IC50 (MCF7) of 79.6 µM.
Molecule `CCCCCCCCCCCCCCNC(=O)[C@@H](NC(=O)c1ccccc1)[C@@H](C)O` has an IC50 [1] of 56 µM, an IC50 (HepG2) of 54.2 µM and an IC50 (SW-620) of 200 µM. For the same molecule, the IC50 (MCF7) was 24.8 µM.
In the case of `CCCCCCCCCCCCCCCCCCNC(=O)[C@@H](NC(=O)c1ccco1)[C@@H](C)O`, the IC50 [1] is reported as 52.6 µM, the IC50 (SiHa) is reported as 13.3 µM and the IC50 (HepG2) is reported as 42.3 µM. The IC50 (SW-620) was > 200 µM, the IC50 (A-431) was 19.9 µM and the IC50 (MCF7) was 21.4 µM.
Work on `CCCCCCCCCCCCCCCCCCNC(=O)[C@@H](NS(=O)(=O)c1ccc(C)cc1)[C@@H](C)O` yielded an IC50 [1] of 47.9 µM, an IC50 (SiHa) of 29.8 µM and an IC50 (HepG2) of 75.8 µM. For the same molecule, the IC50 (SW-620) was 32.5 µM, the IC50 (A-431) was 34 µM and the IC50 (MCF7) was 60.1 µM.
For `CCCCCCCCCCCCNC(=O)[C@@H](NC(=O)/C=C/c1ccccc1)[C@@H](C)O`, the IC50 (SW-620) was 200 µM.
In the case of `CCCCCCCCCCCCCCCCCCNC(=O)[C@@H](NS(=O)(=O)c1ccc2ccccc2c1)[C@@H](C)O`, the IC50 [1] is reported as 21.2 µM, the IC50 (SiHa) is reported as 19.9 µM and the IC50 (HepG2) is reported as 19.8 µM. The IC50 (SW-620) was 24.6 µM, the IC50 (A-431) was 23.7 µM and the IC50 (MCF7) was 27.8 µM.
In the case of `CCCCCCCCCCCCNC(=O)[C@@H](NC(=O)Cc1c[nH]c2ccccc12)[C@@H](C)O`, the IC50 [1] is reported as 20 µM, the IC50 (SiHa) is reported as 13.6 µM and the IC50 (HepG2) is reported as 22.6 µM. The IC50 (SW-620) was 22 µM, the IC50 (A-431) was 23.4 µM and the IC50 (MCF7) was 15.5 µM.
`CCCCCCCCCCCCCCNC(=O)[C@@H](NC(=O)c1cccs1)[C@@H](C)O` showed an IC50 [1] of 21.2 µM, an IC50 (SiHa) of 63 µM and an IC50 (HepG2) of 88.4 µM. It also gave an IC50 (SW-620) of 78.4 µM, an IC50 (A-431) of 26.4 µM and an IC50 (MCF7) of 36.1 µM.
Molecule `C/C=C/C=C/C(=O)N[C@H](C(=O)NCCCCCCCCCCCC)[C@@H](C)O` has an IC50 (SW-620) of 200 µM and an IC50 (MCF7) of 37.1 µM.
In the case of `CCCCCCCCCCCCCCCCCCNC(=O)[C@@H](N)[C@@H](C)O`, the IC50 [1] is reported as > 200 µM, the IC50 (SiHa) is reported as 39.5 µM and the IC50 (HepG2) is reported as 44.5 µM. The IC50 (SW-620) was 21.4 µM, the IC50 (A-431) was 21.3 µM and the IC50 (MCF7) was 27.4 µM.
Work on `CCCCCCCCCCCCNC(=O)[C@@H](NS(=O)(=O)c1ccc(C)cc1)[C@@H](C)O` yielded an IC50 [1] of 27.2 µM, an IC50 (SiHa) of 31.6 µM and an IC50 (HepG2) of 25.8 µM. The IC50 (SW-620) was 25.6 µM, the IC50 (A-431) was 25.2 µM and the IC50 (MCF7) was 31.1 µM.
`CCCCCCCCCCCCCCCCCCNC(=O)[C@@H](NC(=O)Cc1c[nH]c2ccccc12)[C@@H](C)O` gave an IC50 [1] of 54.9 µM, an IC50 (SiHa) of 65.8 µM and an IC50 (HepG2) of 57.6 µM. It also gave an IC50 (A-431) of 31.8 µM and an IC50 (MCF7) of 37.3 µM.
With `CCCCCCCCCCCCNC(=O)[C@@H](NC(=O)c1cc2ccccc2[nH]1)[C@@H](C)O` the IC50 [1] was 12.3 µM, the IC50 (SiHa) was 21.2 µM and the IC50 (HepG2) was 12 µM. The IC50 (SW-620) was 18.8 µM, the IC50 (A-431) was 10.3 µM and the IC50 (MCF7) was 12.3 µM.
Molecule `CCCCCCCCCCCCCCNC(=O)[C@@H](NC(=O)c1nccc2ccccc12)[C@@H](C)O` has an IC50 [1] of 24.4 µM, an IC50 (SiHa) of 21.6 µM and an IC50 (HepG2) of 28.6 µM. It also gave an IC50 (SW-620) of 30.4 µM, an IC50 (A-431) of 23 µM and an IC50 (MCF7) of 22.8 µM.
For `CCCCCCCCCCCCCCNC(=O)[C@@H](NC(=O)c1ccco1)[C@@H](C)O`, the IC50 (SW-620) was 200 µM.
